# Assays:
# [1] = tested on: Bacillus cereus; assay: Antibacterial activity against Bacillus cereus ATCC 11778 by double-dilution technique; type: functional
# Method in brief: (§1)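 MIC measured against each bacterial strain using a double-dilution series of each compound. Every determination was run in duplicate or triplicate.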
# [2] = tested on: Listeria monocytogenes; assay: Antibacterial activity against Listeria monocytogenes ATCC 19115 by double-dilution technique; type: functional
# Method in brief: (§2)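 Double-dilution series of each compound against each strain, reported as MIC. Runs done in duplicate or triplicate.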
# [3] = tested on: Bacillus subtilis; assay: Antibacterial activity against Bacillus subtilis 168 harboring AAC(6')/APH(2'')-pRB374 by double-dilution technique; type: functional
# [4] = tested on: Bacillus subtilis; assay: Antibacterial activity against Bacillus subtilis 168 by double-dilution technique; type: functional; method in brief: as §2
# [5] = tested on: Streptococcus pyogenes; assay: Antibacterial activity against Streptococcus pyogenes Serotype M12 MGAS9429 by double-dilution technique; type: functional; method in brief: as §1
# [6] = tested on: Escherichia coli; assay: Inhibition of protein synthesis in Escherichia coli S30 extracts after 90 mins by coupled transcription/translation assay; type: functional; settings: 1.5 h
# Method in brief: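 E. coli extract coupled transcription/translation with luciferase reporter. Reactions with varying compound concentrations ran 90 min at 37 °C, were chilled on ice, then diluted in Tris-phosphate pH 7.8 buffer containing DTT, glycerol, Triton X-100 and BSA. Luminescence was read immediately after adding luciferase reagent. IC50 came from concentration-response fits of at least two independent experiments.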
# [7] = tested on: Staphylococcus epidermidis; assay: Antibacterial activity against biofilm negative Staphylococcus epidermidis ATCC 12228 by double-dilution technique; type: functional; method in brief: as §1
# [8] = tested on: Bacillus anthracis; assay: Antibacterial activity against Bacillus anthracis 34F2 Sterne by double-dilution technique; type: functional; method in brief: as §2
# [9] = tested on: Haemophilus influenzae; assay: Antibacterial activity against Haemophilus influenzae ATCC 51907 by double-dilution technique; type: functional; method in brief: as §1
# [10] = tested on: Escherichia coli; assay: Antibacterial activity against Escherichia coli MC1061 by double-dilution technique; type: functional; method in brief: as §2
# [11] = tested on: Staphylococcus aureus; assay: Antibacterial activity against Staphylococcus aureus ATCC 29213 by double-dilution technique; type: functional; method in brief: as §2
# [12] = tested on: Staphylococcus aureus; assay: Antibacterial activity against Staphylococcus aureus expressing NorA by double-dilution technique; type: functional; method in brief: as §2
# [13] = tested on: Mycolicibacterium smegmatis; assay: Antibacterial activity against Mycobacterium smegmatis str. MC2 155 by double-dilution technique; type: functional
# [14] = Drug metabolism assessed as enhanced intracellular survival protein (unknown origin)-mediated conversion at 100 uM by micro plate reader analysis relative to tobramycin; type: ADME
# Method in brief: (§3)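 Ellman assay: CoASH release coupled to DTNB (2 mM), read at 412 nm every 30 s for 1 h at 25 °C. Compound at 100 μM. Conditions by enzyme: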
# [15] = Drug metabolism assessed as aminoglycoside 2'-N-acetyltransferase Ic (unknown origin)-mediated conversion at 100 uM by micro plate reader analysis relative to tobramycin; type: ADME; method in brief: as §3
# [16] = Drug metabolism assessed as aminoglycoside 3-N-acetyltransferase AAC(3)-IV (unknown origin)-mediated conversion at 100 uM by micro plate reader analysis relative to tobramycin; type: ADME; method in brief: as §3
SMILES,MIC [1] [µg/mL],MIC [2] [µg/mL],MIC [3] [µg/mL],MIC [4] [µg/mL],MIC [5] [µg/mL],IC50 [6] [µM],MIC [7] [µg/mL],MIC [8] [µg/mL],MIC [9] [µg/mL],MIC [10] [µg/mL],MIC [11] [µg/mL],MIC [12] [µg/mL],MIC [13] [µg/mL],fold change (FC) [14],fold change (FC) [15],fold change (FC) [16]
CCC[C@@H]1C[C@@H](C(=O)N[C@H]([C@H]2O[C@H](SC)[C@H](O)[C@@H](O)[C@H]2O)[C@@H](C)SCCOCCSSCCOCCSCC(=O)N[C@@H](CO)[C@H](O)c2ccc([N+](=O)[O-])cc2)N(C)C1,2.3,4.7,> 150,2.3,> 128,18.3,2,< 0.3,150,4.7,0.6,< 0.3,18.8,–,–,–
CCC[C@@H]1C[C@@H](C(=O)N[C@H]([C@H]2O[C@H](SC)[C@H](O)[C@@H](O)[C@H]2O)[C@@H](C)SCCOCCSCC(=O)N[C@H](CO)[C@H](O)c2ccc([N+](=O)[O-])cc2)N(C)C1,18.8,75,> 150,18.8,> 128,14.7,4,2.3,75,9.4,18.8,18.8,> 150,–,–,–
NC[C@H]1O[C@H](O[C@H]2[C@H](O)[C@@H](O[C@@H]3O[C@H](CSCCOCCSSCCOCCSCC(=O)N[C@H](CO)[C@H](O)c4ccc([N+](=O)[O-])cc4)[C@@H](O)[C@H](N)[C@H]3O)[C@H](N)C[C@@H]2N)[C@H](N)C[C@@H]1O,150,18.8,150,4.7,16,1,16,75,37.5,4.7,150,9.4,4.7,2.6,1.6,1.4
NC[C@H]1O[C@H](O[C@H]2[C@H](O)[C@@H](O[C@@H]3O[C@H](CSCCOCCSCC(=O)N[C@H](CO)[C@H](O)c4ccc([N+](=O)[O-])cc4)[C@@H](O)[C@H](N)[C@H]3O)[C@H](N)C[C@@H]2N)[C@H](N)C[C@@H]1O,> 150,> 150,> 150,150,8,1.49,8,> 150,150,> 150,> 150,> 150,18.8,2.9,2,1.8
O=C(CSCCOCCSSCCOCCSCC(=O)N[C@H](CO)[C@H](O)c1ccc([N+](=O)[O-])cc1)N[C@H](CO)[C@H](O)c1ccc([N+](=O)[O-])cc1,75,9.4,> 150,150,> 128,25.6,> 64,75,150,18.8,0.6,> 150,> 150,–,–,–
O=C(CSCCOCCSCC(=O)N[C@H](CO)[C@H](O)c1ccc([N+](=O)[O-])cc1)N[C@H](CO)[C@H](O)c1ccc([N+](=O)[O-])cc1,> 150,> 150,> 150,> 150,> 128,32.9,> 64,> 150,> 150,> 150,> 150,> 150,> 150,–,–,–
NC[C@H]1O[C@H](O[C@H]2[C@H](O)[C@@H](O[C@@H]3O[C@H](CSCCOCCSSCCOCCSC[C@H]4O[C@@H](O[C@@H]5[C@@H](O)[C@H](O[C@H]6O[C@H](CN)[C@@H](O)C[C@H]6N)[C@@H](N)C[C@H]5N)[C@H](O)[C@@H](N)[C@@H]4O)[C@@H](O)[C@H](N)[C@H]3O)[C@H](N)C[C@@H]2N)[C@H](N)C[C@@H]1O,75,37.5,37.5,0.6,64,0.27,16,37.5,9.4,18.8,37.5,9.4,2.3,4.1,2.4,2
CCC[C@@H]1C[C@@H](C(=O)N[C@H]([C@H]2O[C@H](SC)[C@H](O)[C@@H](O)[C@H]2O)[C@@H](C)SCCOCCSSCCOCCS[C@H](C)[C@H](NC(=O)[C@@H]2C[C@@H](CCC)CN2C)[C@H]2O[C@H](SC)[C@H](O)[C@@H](O)[C@H]2O)N(C)C1,2.3,4.7,> 150,2.3,> 128,6.1,1,2.3,37.5,9.4,0.6,0.6,18.8,–,–,–
O=C(CSCCOCCS)N[C@H](CO)[C@H](O)c1ccc([N+](=O)[O-])cc1,150,> 150,> 150,> 150,128,48.7,> 128,150,> 150,37.5,> 150,> 150,> 150,–,–,–
CCC[C@@H]1C[C@@H](C(=O)N[C@H]([C@H]2O[C@H](SC)[C@H](O)[C@@H](O)[C@H]2O)[C@@H](C)SCCOCCS)N(C)C1,9.4,37.5,> 150,9.4,2,> 100,4,2.3,75,37.5,4.7,1.2,75,–,–,–
NC[C@H]1O[C@H](O[C@H]2[C@H](O)[C@@H](O[C@@H]3O[C@H](CSCCOCCS)[C@@H](O)[C@H](N)[C@H]3O)[C@H](N)C[C@@H]2N)[C@H](N)C[C@@H]1O,150,18.8,75,2.3,128,0.43,16,37.5,37.5,18.8,75,18.8,2.3,–,–,–
"CCC[C@@H]1C[C@@H](C(=O)NC([C@H]2O[C@H](SC)[C@H](O)[C@@H](O)[C@H]2O)[C@@H](C)SCCOCCSSCCOCCSC[C@H]2O[C@@H](O[C@@H]3[C@@H](O)[C@H](O[C@H]4O[C@H](CN)[C@@H](O)C[C@H]4N)[C@@H](N)C[C@H]3N)C(O)[C@@H](N)[C@@H]2O)N(C)C1 (single isomer, unassigned)",9.4,18.8,150,1.2,64,0.98,2,2.3,75,4.7,2.3,4.7,4.7,2.6,1.6,1.4
O=C(N[C@H](CO)[C@H](O)c1ccc([N+](=O)[O-])cc1)C(Cl)Cl [CHLORAMPHENICOL],4.7,9.4,1.2,2.3,4,6.4,8,4.7,0.6,< 0.3,9.4,4.7,18.8,–,–,–
CCC[C@@H]1C[C@@H](C(=O)N[C@@H]([C@H]2O[C@H](SC)[C@H](O)[C@@H](O)[C@H]2O)[C@H](C)Cl)N(C)C1 [CLINDAMYCIN],–,4.7,> 150,–,1,18.1,1,< 0.3,4.7,2.3,–,–,9.4,–,–,–
NC[C@H]1O[C@H](O[C@H]2[C@H](O)[C@@H](O[C@H]3O[C@H](CO)[C@@H](O)[C@H](N)[C@H]3O)[C@H](N)C[C@@H]2N)[C@H](N)C[C@@H]1O [TOBRAMYCIN],75,18.8,9.4,2.3,64,0.015,0.3,9.4,18.8,9.4,37.5,9.4,0.6,–,–,–

# From ChEMBL document CHEMBL2417431, “Synthesis and evaluation of hetero- and homodimers of ribosome-targeting antibiotics: antimicrobial activity, in vitro inhibition of translation, and drug resistance” (J Med Chem, 2013)
